“And” between values parts separate entries of the source, which are not always exact repeats. Equal values may be shown once.
Key:
Rattus norvegicus [1] = assay: Tested for steady state volume of distribution (Vss) after intravenous bolus administration of 100 mg/kg in rat 2; format: ADME, organism-based; design: dose 100 mg/kg, route intravenous; settings: in vivo
Summary of the method: (§1)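 Rats (two per compound) were catheterised in the jugular vein under chloral hydrate. A 100 mg/kg iv bolus was given through the catheter, followed by a saline rinse. Serial blood samples (250–300 μL) were collected into heparinized tubes and centrifuged for plasma. Each rat's plasma concentration–time data were fitted by nonlinear regression to a compartment model to derive AUC, MRT, CL, Vss and phase half-lives. Body weight was recorded for each rat.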

Rattus norvegicus [2] = assay: Tested for mean residence time (MRT) after intravenous bolus administration of 100 mg/kg in rat 1; format: ADME, organism-based; design: dose 100 mg/kg, route intravenous; settings: in vivo; summary of the method: as §1
Rattus norvegicus [3] = organism: Rattus norvegicus; assay: Tested in vitro for N-nitrosodimethylamine (NDMA) demethylase activity at 0.1 mM for 0 mM concentration of formaldehyde; format: functional
Summary of the method: (§2)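 Liver microsomal fraction from untreated male Sprague–Dawley rats with NADPH-generating system. NDMA substrate 0.1–1 mM; test compound 2–20 mM or DDTC 2 mM added. Formaldehyde and acetaldehyde formed measured as (2,4-dinitrophenyl)hydrazones. Mean ± SD of three separate experiments.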

Rattus norvegicus [4] = assay: Tested for cumulative urinary excretion following intravenous bolus dose of 100 mg/kg in rat at 8-24 h was recovered; format: functional, Urine
Summary of the method: (§3)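 Rats (five per group) were given a single 100 mg/kg dose ip or as an iv bolus. Each was housed alone in a metabolism cage, and urine was collected over 0–8 h and 8–24 h. Parent compound and the monosaccharide-linked metabolite in urine were quantified and reported as cumulative % of dose, mean ± SD.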

Rattus norvegicus [5] = organism: Rattus norvegicus; assay: Tested in vitro for N-nitrosodimethylamine (NDMA) demethylase activity at 0.1 mM for 2 mM concentration of acetaldehyde; format: functional; summary of the method: as §2
Rattus norvegicus [6] = organism: Rattus norvegicus; assay: Tested in vitro for N-nitrosodimethylamine (NDMA) demethylase activity at 0.1 mM for 0 mM concentration of acetaldehyde; format: functional; summary of the method: as §2
Rattus norvegicus [7] = organism: Rattus norvegicus; assay: Tested in vitro for N-nitrosodimethylamine (NDMA) demethylase activity at 2 mM for 2 mM concentration of formaldehyde; format: functional; summary of the method: as §2
Rattus norvegicus [8] = assay: Tested for cumulative urinary excretion following intraperitoneal dose of 100 mg/kg in rat at 0-8 hr was recovered; format: functional, Urine; summary of the method: as §3
Rattus norvegicus [9] = assay: Tested for cumulative urinary excretion following intraperitoneal dose of 100 mg/kg in rat at 8-24 h; format: functional, Urine; summary of the method: as §3
Rattus norvegicus [10] = assay: Tested ex vivo for analysis of DNA single-strand breaks in primary rat hepatocyte by oral treatment of NaCl during first gavage; format: functional
Summary of the method: (§4)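 Fasted rats given a first gavage of 0.5 mmol/kg test agent or saline, then NDEA (1.4 mg/kg) or saline by a second gavage 2 h later, both in 10 mL NaCl/kg. At 1 h after the second gavage, hepatocytes were isolated by two-step in situ perfusion under metophane anaesthesia. Alkaline filter elution: 1.5 × 10⁶ cells/filter, lysis at pH 10 with SDS/proteinase K, ten elution fractions, DNA measured by Hoechst 33258 fluorescence. Readout is control minus treated % DNA retained on filter; n = 6.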

[11] = Tested for the half life period in beta glucosidase at pH of 7.4; 6-12 days; format: ADME; settings: pH 7.4
Rattus norvegicus [12] = organism: Rattus norvegicus; assay: Tested in vitro for N-nitrosodimethylamine (NDMA) demethylase activity at 2 mM for 2 mM concentration of acetaldehyde; format: functional; summary of the method: as §2
Rattus norvegicus [13] = assay: Tested for steady state volume of distribution (Vss) after intravenous bolus administration of 100 mg/kg in rat 1; format: ADME, organism-based; design: dose 100 mg/kg, route intravenous; settings: in vivo; summary of the method: as §1
Rattus norvegicus [14] = assay: Tested ex vivo for analysis of DNA single-strand breaks in primary rat hepatocyte by oral treatment of NDEA during first gavage; format: functional
Rattus norvegicus [15] = assay: Tested ex vivo for analysis of DNA single-strand breaks in primary rat hepatocyte by oral treatment of NDEA during second gavage, 2 hr after first gavage.; format: functional; summary of the method: as §4
Rattus norvegicus [16] = organism: Rattus norvegicus; assay: Tested in vitro for N-nitrosodimethylamine (NDMA) demethylase activity at 0.1 mM for 2 mM concentration of formaldehyde; format: functional; summary of the method: as §2
[17] = Tested for half -life alpha after intravenous bolus administration of 100 mg/kg in rat 2; format: ADME, organism-based; design: dose 100 mg/kg, route intravenous; settings: in vivo, read-out: T1/2 alpha; summary of the method: as §1
Rattus norvegicus [18] = assay: Tested for cumulative urinary excretion following intravenous bolus dose of 100 mg/kg in rat at 0-8 hr was recovered; format: functional, Urine; summary of the method: as §3
Rattus norvegicus [19] = organism: Rattus norvegicus; assay: Tested in vitro for N-nitrosodimethylamine (NDMA) demethylase activity at 2 mM for 0 mM concentration of acetaldehyde; format: functional; summary of the method: as §2
Rattus norvegicus [20] = organism: Rattus norvegicus; assay: Tested in vitro for N-nitrosodimethylamine (NDMA) demethylase activity at 0.5 mM for 2 mM concentration of formaldehyde; format: functional; summary of the method: as §2
[21] = Tested for half life gamma after intravenous bolus administration of 100 mg/kg in rat 1; format: ADME, organism-based; design: dose 100 mg/kg, route intravenous; settings: in vivo, read-out: T1/2 gamma; summary of the method: as §1
Rattus norvegicus [22] = organism: Rattus norvegicus; assay: Tested in vitro for N-nitrosodimethylamine (NDMA) demethylase activity at 2 mM for 5 mM concentration of formaldehyde; format: functional; summary of the method: as §2
Rattus norvegicus [23] = assay: Tested for body weight after intravenous bolus administration of 100 mg/kg in rat 2; format: ADME, organism-based; design: dose 100 mg/kg, route intravenous; settings: in vivo; summary of the method: as §1
Rattus norvegicus [24] = organism: Rattus norvegicus; assay: Tested in vitro for N-nitrosodimethylamine (NDMA) demethylase activity at 0.5 mM for 2 mM concentration of acetaldehyde; format: functional; summary of the method: as §2
[25] = Tested for the half life period in alpha glucosidase at pH of 7.4; 9-18 days; format: ADME; settings: pH 7.4
[26] = Tested for half life beta after intravenous bolus administration of 100 mg/kg in rat 2; format: ADME, organism-based; design: dose 100 mg/kg, route intravenous; settings: in vivo, read-out: T1/2 beta; summary of the method: as §1
Rattus norvegicus [27] = assay: Tested for cumulative urinary excretion following intravenous bolus dose of 100 mg/kg in rat at 8-24 h; format: functional, Urine; summary of the method: as §3
Rattus norvegicus [28] = assay: Tested for cumulative urinary excretion following intraperitoneal dose of 100 mg/kg in rat at 0-8 h; format: functional, Urine; summary of the method: as §3
Rattus norvegicus [29] = organism: Rattus norvegicus; assay: Tested in vitro for N-nitrosodimethylamine (NDMA) demethylase activity at 2 mM for 20 mM concentration of formaldehyde; format: functional; summary of the method: as §2
Rattus norvegicus [30] = assay: Tested for area under the curve (AUC) after intravenous bolus administration of 100 mg/kg in rat 1; format: ADME, organism-based; design: dose 100 mg/kg, route intravenous; settings: in vivo; summary of the method: as §1
[31] = Tested for half -life alpha after intravenous bolus administration of 100 mg/kg in rat 1; format: ADME, organism-based; design: dose 100 mg/kg, route intravenous; settings: in vivo, read-out: T1/2 alpha; summary of the method: as §1
Rattus norvegicus [32] = assay: Tested for cumulative urinary excretion following intraperitoneal dose of 100 mg/kg in rat at 8-24 hr was recovered; format: functional, Urine; summary of the method: as §3
Rattus norvegicus [33] = organism: Rattus norvegicus; assay: Tested in vitro for N-nitrosodimethylamine (NDMA) demethylase activity at 1 mM for 2 mM concentration of acetaldehyde; format: functional; summary of the method: as §2
Rattus norvegicus [34] = organism: Rattus norvegicus; assay: Tested in vitro for N-nitrosodimethylamine (NDMA) demethylase activity at 2 mM for 0 mM concentration of formaldehyde; format: functional; summary of the method: as §2
Rattus norvegicus [35] = assay: Tested for half life beta after intravenous bolus administration of 100 mg/kg in rat 1; format: ADME, organism-based; design: dose 100 mg/kg, route intravenous; settings: in vivo; summary of the method: as §1
Rattus norvegicus [36] = organism: Rattus norvegicus; assay: Tested in vitro for N-nitrosodimethylamine (NDMA) demethylase activity at 2 mM for 5 mM concentration of acetaldehyde; format: functional; summary of the method: as §2
Rattus norvegicus [37] = assay: Tested for mean residence time (MRT) after intravenous bolus administration of 100 mg/kg in rat 2; format: ADME, organism-based; design: dose 100 mg/kg, route intravenous; settings: in vivo; summary of the method: as §1
Rattus norvegicus [38] = assay: Tested ex vivo for analysis of DNA single-strand breaks in primary rat hepatocyte by oral treatment of NaCl during second gavage, 2 hr after first gavage.; format: functional; summary of the method: as §4
Rattus norvegicus [39] = assay: Tested for total body clearance (CL) after intravenous bolus administration of 100 mg/kg in rat 2; format: ADME, organism-based; design: dose 100 mg/kg, route intravenous; settings: in vivo; summary of the method: as §1
Rattus norvegicus [40] = organism: Rattus norvegicus; assay: Tested in vitro for N-nitrosodimethylamine (NDMA) demethylase activity at 1 mM for 2 mM concentration of formaldehyde; format: functional; summary of the method: as §2
Rattus norvegicus [41] = assay: Tested for total body clearance (CL) after intravenous bolus administration of 100 mg/kg in rat 1; format: ADME, organism-based; design: dose 100 mg/kg, route intravenous; settings: in vivo; summary of the method: as §1
[42] = Tested for half life gamma after intravenous bolus administration of 100 mg/kg in rat 2; format: ADME, organism-based; design: dose 100 mg/kg, route intravenous; settings: in vivo, read-out: T1/2 gamma; summary of the method: as §1
Rattus norvegicus [43] = assay: Tested for body weight after intravenous bolus administration of 100 mg/kg in rat 1; format: ADME, organism-based; design: dose 100 mg/kg, route intravenous; settings: in vivo; summary of the method: as §1
Rattus norvegicus [44] = assay: Tested for cumulative urinary excretion following intravenous bolus dose of 100 mg/kg in rat at 0-8 h; format: functional, Urine; summary of the method: as §3
Rattus norvegicus [45] = assay: Tested for area under the curve (AUC) after intravenous bolus administration of 100 mg/kg in rat 2; format: ADME, organism-based; design: dose 100 mg/kg, route intravenous; settings: in vivo; summary of the method: as §1
[46] = Tested for the half life period in phosphate buffer at pH of 7.4; Stable; format: ADME; settings: pH 7.4

## CCN(CC)C(=S)SC1OC(CO)C(O)C(O)C1O (stereo not given)
Rattus norvegicus [1]
  Vss: 0.1848 L/kg
Rattus norvegicus [2]
  MRT: 59.8 min
Rattus norvegicus [3]
  Formaldehyde: 4.6 nM (mg of protein)-1
Rattus norvegicus [4]
  Excretion: 1.2 % of dose
Rattus norvegicus [5]
  Acetaldehyde: 10.9 nM (mg of protein)-1
Rattus norvegicus [6]
  Acetaldehyde: 0 nM (mg of protein)-1
Rattus norvegicus [7]
  Formaldehyde: 14.7 nM (mg of protein)-1
Rattus norvegicus [8]
  Excretion: 21 % of dose
Rattus norvegicus [9]
  Excretion: 2.2 % of dose
Rattus norvegicus [10]
  DNA on filter: 60
  Viability: 82%
[11]
  half-life: 144 h
Rattus norvegicus [12]
  Acetaldehyde: 13.8 nM (mg of protein)-1 and 31.5 nM (mg of protein)-1
Rattus norvegicus [13]
  Vss: 0.1526 L/kg
Rattus norvegicus [14]
  DNA on filter: 74
  Viability: 92%
Rattus norvegicus [15]
  DNA on filter: 77
  Viability: 106%
Rattus norvegicus [16]
  Formaldehyde: 1.2 nM (mg of protein)-1
[17]
  half-life: 5.2 min
Rattus norvegicus [18]
  Excretion: 13.1 % of dose
Rattus norvegicus [19]
  Acetaldehyde: 0 nM (mg of protein)-1
Rattus norvegicus [20]
  Formaldehyde: 9 nM (mg of protein)-1
[21]
  half-life: 88.8 min
Rattus norvegicus [22]
  Formaldehyde: 11.9 nM (mg of protein)-1
Rattus norvegicus [23]
  Body weight: 150 g
Rattus norvegicus [24]
  Acetaldehyde: 8.5 nM (mg of protein)-1
[25]
  half-life: 216 h
[26]
  half-life: 23.6 min
Rattus norvegicus [27]
  Excretion: 1.5 % of dose
Rattus norvegicus [28]
  Excretion: 31.2 % of dose
Rattus norvegicus [29]
  Formaldehyde: 1.5 nM (mg of protein)-1
Rattus norvegicus [30]
  AUC: 17.6 uM min l-1
[31]
  half-life: 3.7 min
Rattus norvegicus [32]
  Excretion: 1 % of dose
Rattus norvegicus [33]
  Acetaldehyde: 4.3 nM (mg of protein)-1
Rattus norvegicus [34]
  Formaldehyde: 15 nM (mg of protein)-1
Rattus norvegicus [35]
  T1/2 beta: 19.3 min
Rattus norvegicus [36]
  Acetaldehyde: 25.9 nM (mg of protein)-1
Rattus norvegicus [37]
  MRT: 43.8 min
Rattus norvegicus [38]
  DNA on filter: 58
  Viability: 100%
Rattus norvegicus [39]
  Clearance: 42.1 mL/min/kg
Rattus norvegicus [40]
  Formaldehyde: 6.2 nM (mg of protein)-1
Rattus norvegicus [41]
  Clearance: 25.5 mL/min/kg
[42]
  half-life: 129 min
Rattus norvegicus [43]
  Body weight: 140 g
Rattus norvegicus [44]
  Excretion: 34.5 % of dose
Rattus norvegicus [45]
  AUC: 11.4 uM min l-1
[46]
  T1/2: Stable
